Source: ChEMBL document CHEMBL4842397, “Macrocyclization as a Source of Desired Polypharmacology. Discovery of Triple PI3K/mTOR/PIM Inhibitors” (ACS Med Chem Lett, 2021)

Tests used:
[1] = molecular target: Serine/threonine-protein kinase pim-1 (Homo sapiens, UniProt P11309); assay: Inhibition of human PIM1 using ARKRRRHPSGPPTA as substrate measured after 1.5 hrs by ADP hunter plus assay
[2] = molecular target: Phosphatidylinositol 4,5-bisphosphate 3-kinase catalytic subunit alpha isoform (Homo sapiens, UniProt P42336); assay: Inhibition of PI3Kalpha (unknown origin) by ADP-Glo assay
[3] = molecular target: Serine/threonine-protein kinase mTOR (Homo sapiens, UniProt P42345); assay: Inhibition of mTOR (unknown origin) by LanthaScreen assay
[4] = molecular target: PI3-kinase p110-alpha/p85-alpha (Homo sapiens, UniProt P42336); assay: Inhibition of human PI3K p110alpha/p85alpha by HTRF assay; type: protein-complex assay
Method in brief: (§1)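 Ki from an HTRF assay on each PI3K isoform, reported in nM as the average of two independent experiments.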

[5] = molecular target: Phosphatidylinositol 4,5-bisphosphate 3-kinase catalytic subunit gamma isoform (Homo sapiens, UniProt P48736); assay: Inhibition of human PI3Kgamma by HTRF assay; method in brief: as §1
[6] = molecular target: Serine/threonine-protein kinase PIM (Homo sapiens, UniProt P11309+Q9P1W9+Q86V86); assay: Inhibition of PIM in human MV4-11 cells assessed as BAD phosphorylation at Ser112 measured after over night incubation by lotting based cellular assay; type: cell-based
[7] = molecular target: Serine/threonine-protein kinase pim-2 (Homo sapiens, UniProt Q9P1W9); assay: Inhibition of PIM2 (unknown origin) using ARKRRRHPSGPPTA as peptide substrate by ADP Hunter Plus assay
PI3K p110 beta/p85 alpha = PI3K p110 beta/p85 alpha (Homo sapiens, UniProt P42338); assay: Inhibition of human PI3K p110beta/p85alpha by HTRF assay; type: protein-complex assay; method in brief: as §1
[8] = Tmax in BALB/c mouse at 5 mg/kg, po; type: ADME, organism-based; settings: in vivo
Method in brief: (§2)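 Preliminary single-dose pharmacokinetics in BALB-C mice, given I.V. or P.O. Units: AUC h.ng/mL, T1/2 h, Cl L/h/kg, Vd L/kg, Cmax ng/mL, Tmax h. Bioavailability is the absorbed fraction at the doses tested.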

[9] = Microsomal stability in human liver microsomes incubated for 30 mins by LC-MS/MS analysis; type: ADME, Microsome; settings: read-out: Stabilty
[10] = Oral bioavailability in BALB/c mouse at 5 mg/kg; type: ADME, organism-based; settings: in vivo; method in brief: as §2
[11] = AUClast in BALB/c mouse at 5 mg/kg, po; type: ADME, organism-based; set-up: route oral, time 0 - last, dose 5 mg/kg; settings: in vivo; method in brief: as §2
[12] = Volume of distribution at steady state in BALB/c mouse at 0.7 mg/kg, iv; type: ADME, organism-based; settings: in vivo, read-out: Vdss; method in brief: as §2
[13] = molecular target: Serine/threonine-protein kinase pim-3 (Homo sapiens, UniProt Q86V86); assay: Inhibition of PIM3 (unknown origin) using ARKRRRHPSGPPTA as peptide substrate by ADP Hunter Plus assay
[14] = Cmax in BALB/c mouse at 5 mg/kg, po; type: ADME, organism-based; set-up: route oral, dose 5 mg/kg; settings: in vivo; method in brief: as §2
[15] = Clearance in BALB/c mouse at 0.7 mg/kg, iv; type: ADME, organism-based; settings: in vivo; method in brief: as §2
[16] = Half life in BALB/c mouse at 5 mg/kg, po; type: ADME, organism-based; settings: in vivo; method in brief: as §2
PI3K/mTOR (Homo sapiens) = assay: Inhibition of PI3K/mTOR in human MV4-11 cells assessed as Akt phosphorylation at Ser473 measured after over night incubation by lotting based cellular assay
[17] = Half life in BALB/c mouse at 0.7 mg/kg, iv; type: ADME, organism-based; settings: in vivo; method in brief: as §2
[18] = molecular target: Voltage-gated inwardly rectifying potassium channel KCNH2 (Homo sapiens, UniProt Q12809); assay: Inhibition of human ERG at < 30 uM
[19] = AUClast in BALB/c mouse at 0.7 mg/kg, iv; type: ADME, organism-based; set-up: route intravenous, time 0 - last, dose 0.7 mg/kg; settings: in vivo; method in brief: as §2
[20] = molecular target: PI3-kinase p110-delta/p85-alpha (Homo sapiens, UniProt O00329); assay: Inhibition of human PI3K p110delta/p85alpha by HTRF assay; type: protein-complex assay; method in brief: as §1

Phosphatidylinositol 4,5-bisphosphate 3-kinase catalytic subunit alpha isoform, sequence (P42336 whole entry, canonical isoform): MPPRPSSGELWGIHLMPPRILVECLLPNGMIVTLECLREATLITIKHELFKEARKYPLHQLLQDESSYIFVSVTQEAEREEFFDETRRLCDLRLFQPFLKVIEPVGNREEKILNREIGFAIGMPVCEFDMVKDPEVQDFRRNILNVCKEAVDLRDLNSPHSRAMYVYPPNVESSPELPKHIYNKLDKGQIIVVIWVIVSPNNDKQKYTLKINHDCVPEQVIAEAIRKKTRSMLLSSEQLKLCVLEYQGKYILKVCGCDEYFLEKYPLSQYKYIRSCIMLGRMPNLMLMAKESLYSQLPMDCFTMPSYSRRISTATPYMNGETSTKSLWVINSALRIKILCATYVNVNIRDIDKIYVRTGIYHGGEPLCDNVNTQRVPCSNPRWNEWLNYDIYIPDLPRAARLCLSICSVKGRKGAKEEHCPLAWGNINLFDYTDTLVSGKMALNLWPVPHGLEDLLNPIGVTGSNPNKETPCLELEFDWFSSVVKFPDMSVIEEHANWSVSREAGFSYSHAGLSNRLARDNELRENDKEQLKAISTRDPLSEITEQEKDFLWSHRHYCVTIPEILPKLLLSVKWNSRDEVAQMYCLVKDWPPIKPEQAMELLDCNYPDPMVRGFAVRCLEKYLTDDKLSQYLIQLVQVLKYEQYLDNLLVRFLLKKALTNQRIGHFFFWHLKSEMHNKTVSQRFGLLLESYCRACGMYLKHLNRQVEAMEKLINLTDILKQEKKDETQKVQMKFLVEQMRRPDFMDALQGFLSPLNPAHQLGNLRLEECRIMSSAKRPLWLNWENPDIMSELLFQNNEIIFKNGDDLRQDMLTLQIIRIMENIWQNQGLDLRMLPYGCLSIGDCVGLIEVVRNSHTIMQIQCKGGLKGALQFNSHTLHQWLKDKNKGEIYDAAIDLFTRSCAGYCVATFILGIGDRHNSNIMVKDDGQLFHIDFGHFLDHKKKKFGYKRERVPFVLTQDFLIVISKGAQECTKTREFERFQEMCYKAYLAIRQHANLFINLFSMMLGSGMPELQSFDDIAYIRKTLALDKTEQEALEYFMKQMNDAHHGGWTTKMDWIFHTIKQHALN
Serine/threonine-protein kinase pim-1, sequence (P11309 whole entry, canonical isoform): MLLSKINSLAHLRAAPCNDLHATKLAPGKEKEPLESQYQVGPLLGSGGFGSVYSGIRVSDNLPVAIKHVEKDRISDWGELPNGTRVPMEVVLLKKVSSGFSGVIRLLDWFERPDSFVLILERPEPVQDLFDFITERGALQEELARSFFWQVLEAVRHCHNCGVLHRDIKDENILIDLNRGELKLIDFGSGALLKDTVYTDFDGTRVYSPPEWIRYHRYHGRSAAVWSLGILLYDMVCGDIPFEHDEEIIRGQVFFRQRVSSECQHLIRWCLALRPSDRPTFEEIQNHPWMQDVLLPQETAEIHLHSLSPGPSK
Serine/threonine-protein kinase pim-2, sequence (Q9P1W9 whole entry): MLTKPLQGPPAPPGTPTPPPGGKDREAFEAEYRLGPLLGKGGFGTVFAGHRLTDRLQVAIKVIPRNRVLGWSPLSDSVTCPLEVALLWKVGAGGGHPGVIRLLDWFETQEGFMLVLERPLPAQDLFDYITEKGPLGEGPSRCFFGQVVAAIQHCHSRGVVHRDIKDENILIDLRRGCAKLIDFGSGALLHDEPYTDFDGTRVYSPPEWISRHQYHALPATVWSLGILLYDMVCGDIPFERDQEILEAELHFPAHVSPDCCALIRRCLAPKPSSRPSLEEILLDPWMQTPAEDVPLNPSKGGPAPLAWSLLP
Voltage-gated inwardly rectifying potassium channel KCNH2, sequence (Q12809 whole entry): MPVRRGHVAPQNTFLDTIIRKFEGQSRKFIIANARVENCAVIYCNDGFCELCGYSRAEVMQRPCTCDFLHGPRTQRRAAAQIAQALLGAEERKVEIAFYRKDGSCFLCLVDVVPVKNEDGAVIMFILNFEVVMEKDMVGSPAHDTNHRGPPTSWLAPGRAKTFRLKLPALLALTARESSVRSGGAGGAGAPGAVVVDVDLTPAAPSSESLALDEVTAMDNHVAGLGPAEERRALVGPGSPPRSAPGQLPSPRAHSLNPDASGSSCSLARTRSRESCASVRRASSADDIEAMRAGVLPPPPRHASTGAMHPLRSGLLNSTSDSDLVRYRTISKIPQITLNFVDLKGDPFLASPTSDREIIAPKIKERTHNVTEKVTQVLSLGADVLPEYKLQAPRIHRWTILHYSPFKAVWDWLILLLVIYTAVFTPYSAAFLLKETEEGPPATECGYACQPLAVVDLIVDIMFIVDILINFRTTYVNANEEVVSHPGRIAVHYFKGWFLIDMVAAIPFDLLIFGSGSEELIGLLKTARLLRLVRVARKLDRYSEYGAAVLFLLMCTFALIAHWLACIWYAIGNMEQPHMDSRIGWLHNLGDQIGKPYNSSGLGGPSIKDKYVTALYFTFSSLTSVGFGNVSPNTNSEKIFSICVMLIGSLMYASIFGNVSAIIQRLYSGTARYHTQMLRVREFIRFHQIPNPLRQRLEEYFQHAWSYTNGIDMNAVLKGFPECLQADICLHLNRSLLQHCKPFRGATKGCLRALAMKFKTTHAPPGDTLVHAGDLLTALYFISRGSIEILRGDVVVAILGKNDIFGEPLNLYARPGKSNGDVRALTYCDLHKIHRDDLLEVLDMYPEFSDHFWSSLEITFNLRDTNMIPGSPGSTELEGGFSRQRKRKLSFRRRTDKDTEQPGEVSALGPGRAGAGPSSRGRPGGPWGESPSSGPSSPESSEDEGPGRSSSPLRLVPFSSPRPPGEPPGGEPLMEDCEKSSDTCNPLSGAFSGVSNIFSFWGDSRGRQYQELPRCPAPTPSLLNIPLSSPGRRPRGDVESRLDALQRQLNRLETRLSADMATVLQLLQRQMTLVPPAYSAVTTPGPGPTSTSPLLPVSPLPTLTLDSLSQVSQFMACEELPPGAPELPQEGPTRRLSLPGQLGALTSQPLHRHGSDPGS
Phosphatidylinositol 4,5-bisphosphate 3-kinase catalytic subunit gamma isoform, sequence (P48736 whole entry, canonical isoform): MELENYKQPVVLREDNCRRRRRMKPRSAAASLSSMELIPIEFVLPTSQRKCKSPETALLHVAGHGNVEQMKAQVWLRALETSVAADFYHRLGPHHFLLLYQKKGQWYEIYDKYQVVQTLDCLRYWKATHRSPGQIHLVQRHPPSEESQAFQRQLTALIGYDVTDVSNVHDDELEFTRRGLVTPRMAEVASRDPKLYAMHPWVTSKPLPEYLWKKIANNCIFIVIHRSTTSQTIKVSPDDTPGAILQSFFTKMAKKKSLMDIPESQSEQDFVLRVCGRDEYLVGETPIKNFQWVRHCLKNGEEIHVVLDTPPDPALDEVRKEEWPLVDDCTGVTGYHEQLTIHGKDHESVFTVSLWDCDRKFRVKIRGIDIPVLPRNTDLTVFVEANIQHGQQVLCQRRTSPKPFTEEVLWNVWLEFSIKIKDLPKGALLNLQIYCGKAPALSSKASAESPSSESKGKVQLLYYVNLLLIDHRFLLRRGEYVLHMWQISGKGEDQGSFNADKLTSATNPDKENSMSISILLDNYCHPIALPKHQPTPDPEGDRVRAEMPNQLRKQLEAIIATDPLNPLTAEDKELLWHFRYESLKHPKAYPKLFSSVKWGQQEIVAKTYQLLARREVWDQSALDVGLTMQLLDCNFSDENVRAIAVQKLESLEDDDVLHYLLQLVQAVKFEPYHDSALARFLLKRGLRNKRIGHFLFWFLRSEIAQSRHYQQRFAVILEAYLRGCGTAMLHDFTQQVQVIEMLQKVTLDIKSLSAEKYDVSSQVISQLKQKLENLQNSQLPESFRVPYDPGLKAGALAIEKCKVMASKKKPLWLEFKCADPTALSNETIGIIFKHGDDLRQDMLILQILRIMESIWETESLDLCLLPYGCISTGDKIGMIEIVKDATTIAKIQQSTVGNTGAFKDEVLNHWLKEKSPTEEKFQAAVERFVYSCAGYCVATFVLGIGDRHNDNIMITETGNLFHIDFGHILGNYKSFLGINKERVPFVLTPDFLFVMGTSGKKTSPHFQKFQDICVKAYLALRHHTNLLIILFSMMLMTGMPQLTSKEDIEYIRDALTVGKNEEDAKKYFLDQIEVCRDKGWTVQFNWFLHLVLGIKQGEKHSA
PI3-kinase p110-alpha/p85-alpha, sequence (P27986 whole entry, canonical isoform): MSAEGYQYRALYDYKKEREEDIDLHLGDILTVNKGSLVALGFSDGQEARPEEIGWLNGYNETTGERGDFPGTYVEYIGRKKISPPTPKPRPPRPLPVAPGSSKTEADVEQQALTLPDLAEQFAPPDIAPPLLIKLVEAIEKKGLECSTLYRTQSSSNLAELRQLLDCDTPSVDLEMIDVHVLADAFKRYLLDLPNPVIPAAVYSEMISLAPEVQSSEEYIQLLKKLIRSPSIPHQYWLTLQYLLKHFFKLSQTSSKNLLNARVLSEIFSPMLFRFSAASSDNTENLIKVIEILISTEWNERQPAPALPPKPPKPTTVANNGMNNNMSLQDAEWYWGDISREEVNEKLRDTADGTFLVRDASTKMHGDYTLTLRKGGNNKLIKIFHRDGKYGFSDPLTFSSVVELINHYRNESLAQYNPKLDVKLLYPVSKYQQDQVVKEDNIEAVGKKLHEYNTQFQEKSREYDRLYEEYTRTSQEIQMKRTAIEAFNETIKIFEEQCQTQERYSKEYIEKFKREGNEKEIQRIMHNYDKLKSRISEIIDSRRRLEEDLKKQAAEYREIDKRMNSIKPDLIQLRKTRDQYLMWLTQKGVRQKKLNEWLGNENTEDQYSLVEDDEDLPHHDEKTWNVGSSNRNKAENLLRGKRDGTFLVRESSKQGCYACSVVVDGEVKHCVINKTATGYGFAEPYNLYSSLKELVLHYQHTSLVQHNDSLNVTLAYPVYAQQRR
PI3-kinase p110-alpha/p85-alpha, sequence (P42336 whole entry, canonical isoform): as the sequence (P42336 whole entry, canonical isoform) above

Row | Compound | IC50 [1] | IC50 [2] | IC50 [3] | further results
1 | COc1ncc2cc1NS(=O)(=O)c1cccc(c1)C(=O)NCC1=CC=C(O1)c1ncnc3c1SC2=C3 | 247 nM | 381 nM | > 10000 nM | –
2 | COc1ncc2cc1NS(=O)(=O)c1ccc(F)c(c1)C(=O)NCC1=CC=C(S1)c1ncnc3c1SC2=C3 | 14.6 nM | 6.34 nM | 2100 nM | –
3 | COc1ncc2cc1NS(=O)(=O)c1cccc(c1)C(=O)NCC1=CC=C(S1)c1ncnc3c1SC2=C3 | 12.9 nM | 17 nM | 5700 nM | –
4 | COc1ncc2cc1NS(=O)(=O)c1ccc(F)c(c1)C(=O)NCC1=CC=C(S1)c1ncnc3c1SC2=C3C | 22.3 nM | 0.13 nM | 74.5 nM | Ki [4]: 0.27 nM; Ki [5]: 0.17 nM; EC50 [6]: 60 nM; IC50 [7]: 8.04 nM; Ki (PI3K p110 beta/p85 alpha): 0.31 nM; Tmax [8]: 5 h; remaining at 0.5 h [9]: > 98%; bioavailability [10]: 124%; AUC(0-t) [11]: 99100 ng·h/mL; Vd [12]: 0.26 L/kg; IC50 [13]: 5.75 nM; Cmax [14]: 9370 ng/mL; clearance [15]: 1.05 mL/min/kg; half-life [16]: 14.6 h; EC50 (PI3K/mTOR (Homo sapiens)): < 1 nM; half-life [17]: 2.96 h; inhibition (INH) [18]: Not Active; AUC(0-t) [19]: 11200 ng·h/mL; Ki [20]: 0.13 nM
5 | COc1ncc2cc1NS(=O)(=O)c1cccc(c1)C(=O)NCc1cncc(c1)-c1ncnc3c1SC2=C3C | 42.9 nM | 19 nM | 175 nM | –
6 | COc1ncc2cc1NS(=O)(=O)c1cccc(c1)C(=O)NC[C@@H]1CCN(C1)c1ncnc3c1SC2=C3C | 122 nM | 3.08 nM | > 10000 nM | –
7 | COc1ncc2cc1NS(=O)(=O)c1cccc(c1)C(=O)NC[C@H]1CCN(C1)c1ncnc3c1SC2=C3C | 44 nM | 3.15 nM | > 10000 nM | –
8 | COc1ncc2cc1NS(=O)(=O)c1ccc(Cl)c(c1)C(=O)NCC1=CC=C(S1)c1ncnc3c1SC2=C3 | 11.1 nM | 6.28 nM | > 10000 nM | –
9 | COc1ncc2cc1NS(=O)(=O)c1cccc(c1)C(=O)NCc1csc(c1)-c1ncnc3c1SC2=C3 | 13.1 nM | 28.9 nM | > 10000 nM | –
10 | COc1ncc2cc1NS(=O)(=O)c1cccc(c1)C(=O)NCc1cc(cs1)-c1ncnc3c1SC2=C3 | 154 nM | 13.7 nM | > 10000 nM | –
11 | COc1ncc(-c2sc3c(-c4ccc(CNC=O)s4)ncnc3c2C)cc1NS(=O)(=O)c1ccccc1 | > 10000 nM | 3.29 nM | 80.9 nM | –
